Bioassay records from PubChem.
Most compounds without a hit are left out; they make up all but 2.7% or so of the library.
CHO parental Ca: counter-screen for OX1R antagonists: effect in parental CHO cells | parental CHO-K1, ATP-induced calcium, Fluo-8 fluorescence | inhibition, % at 5.6 µM | 0.63% of 330,000 active;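 active = inhibition above that plate's mean sample inhibition plus 3 SD, cut at about 26% in these data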;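 note: 0% = ATP-challenged DMSO wells and 100% = DMSO wells without ATP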
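Test system: parental CHO cells; detection: calcium-sensitive Fluo-8 fluorescence; evaluation: percent inhibition of calcium signal; also added: ATP as calcium-mobilizing challenge; repeats: one well per compound; control set: ATP-challenged DMSO wells low, unchallenged DMSO wells high; compound: single nominal dose of 5.6 µM per compound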
OX1R antag-1: OX1R (human) antagonism | O43613 | OX1R-expressing cells, FRET antagonist read-out | inhibition, % at 6.6 µM | 1.8% of 330,000 active; in the data active = inhibition mostly above about 38%, no sharp cut-off; inactive = mostly below about 40%;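 note: 0% = agonist challenge alone and 100% = reference antagonist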
OX1R antag-2: human HCRTR1 antagonism | O43613 | CHO/OX1R cells, Fluo-8 calcium fluorescence, orexin A | inhibition, % at 5 µM | 0.43% of 330,000 active;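 active = inhibition above its plate's threshold, mean inhibition of all tested compounds on the plate plus 3 SD, cut at about 37% in these data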;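 note: 0% = orexin A challenge wells and 100% = SB-334867-A antagonist wells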
OXTR potentiate: human OXTR potentiation; CHO-OTR cells, Fluo-8 calcium fluorescence, potentiator mode; 0% = oxytocin EC15, 100% = EC100; activation, % at 3 µM; 0.061% of 320,000 active;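 active = activation above that plate's cutoff, the mean activation of tested compounds plus 3 SD, cut at about 6.6% in these data, passing the limit was not always enough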;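 note: 100% uses oxytocin at 75 nM as the full agonist control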
Target sequence (P30559 whole entry, looked up): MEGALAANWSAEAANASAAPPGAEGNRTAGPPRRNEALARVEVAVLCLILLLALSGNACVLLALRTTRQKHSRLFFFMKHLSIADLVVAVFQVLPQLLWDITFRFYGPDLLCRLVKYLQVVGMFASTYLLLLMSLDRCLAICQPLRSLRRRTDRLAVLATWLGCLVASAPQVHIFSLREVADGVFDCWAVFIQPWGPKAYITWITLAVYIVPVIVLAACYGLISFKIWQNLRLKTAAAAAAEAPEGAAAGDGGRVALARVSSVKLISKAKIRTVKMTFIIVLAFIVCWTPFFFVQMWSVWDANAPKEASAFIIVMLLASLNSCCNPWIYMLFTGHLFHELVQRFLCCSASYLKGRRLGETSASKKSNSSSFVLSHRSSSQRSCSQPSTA
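Assay system: CHO-OTR cells, human receptor / Also added: oxytocin at about EC15, sub-maximal agonist stimulus / Dosing: single dose, 3.0 µM nominal final compound concentration / Incubation: 6 min pre-incubation, 100 s read / Technique: Fluo-8 calcium dye fluorescence / Read-out: % activation vs EC15 and EC100 oxytocin / Benchmarks: EC15 oxytocin low, 75 nM oxytocin high / Replicates: singlicate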
OXTR agonist: activates the human oxytocin receptor | P30559 | CHO-OTR cells, Fluo-8 calcium fluorescence; normalized: DMSO 0%, oxytocin 100% | activation, % at 3 µM | 0.32% of 320,000 active | AID 2435;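 active = activation above the mean of all tested compounds plus 3 SD, cutoff set per screening run, cut at about 20% in these data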;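 note: peak over basal fluorescence ratio from a 100 s FLIPR kinetic read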
V1aR counter: counter-screen for oxytocin receptor agonists: human V1a receptor agonists. activation, % at 3 µM. AID 2797. 0.25% of 320,000 active. CHO-V1R cells, Fluo-8 calcium fluorescence, agonist mode; 0% DMSO, 100% 3 nM vasopressin;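 active = activation above the mean activation of all tested compounds plus 3 SD, per screening run, cut at about 20% in these data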;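 note: signal is peak over basal fluorescence ratio across a 100 second FLIPR read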
OX1R HTRF conf: OX1R (human) antagonism, HTRF confirmed; shares compounds with OX1R antag-1; OX1R-expressing cells, HTRF antagonist assay; inhibition, % at 6.6 µM; 49% of 1,800 active; AID 492964; in the data active = inhibition above about 55%;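 note: CHO cells expressing OX1R stimulated with orexin A at about EC80; 0% = agonist challenge alone and 100% = reference antagonist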
CHO-K1 HTRF cnt: counter-screen for OX1R antagonists: effect in parental CHO-K1 cells; shares compounds with OX1R antag-1; HTRF counterscreen; inhibition, % at 6.6 µM; 48% of 1,800 active; in the data active = inhibition above about 17%;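 note: 0% = agonist challenge with vehicle and 100% = vehicle alone without agonist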
Starred values were filed as active, the others as inactive; · = no result shown.

SMILES	CHO parental Ca	OX1R antag-1	OX1R antag-2	OXTR potentiate	OXTR agonist	V1aR counter	OX1R HTRF conf	CHO-K1 HTRF cnt
Cc1ccc(S(=O)(=O)N2[C@@H](c3ccc(F)cc3)C(C(=O)O)=CC[C@H]2c2ccc3c(c2)OCO3)cc1	-13	33	-4	-4	0	1	·	·
Cc1nc(-c2ccc(C(=O)Nc3cccc(Br)c3)cc2)cs1	-3	88*	11	-16	3	6	54	4
CCNc1c(C(=O)O)ccc2c1C(=O)c1ccccc1C2=O	-9	97*	-4	-3	-3	0	36	18*
O=C(COc1cccc(C(F)(F)F)c1)NCC(c1cccs1)N1CCOCC1 (stereo unspecified)	-7	3	-23	0	-1	0	·	·
O=C(O)COc1c(Cl)cc(/C=C2/NC(=O)NC2=O)cc1Br	-9	88*	-15	4	1	2	42	37*
CN(CC(=O)Nc1ccc(F)cc1)C(=O)CSc1ccc2c(c1)OCCO2	-18	7	-20	-4	0	0	·	·
Cc1ccc2cc3cc(C(=O)NCCCN4CCCC4=O)oc3nc2c1	-8	22	-15	0	0	2	·	·
C=CCn1c(=O)c(C#N)cc2c(=O)n3ccccc3nc21	-6	137*	-9	-20	-1	-1	44	34*
Nc1nc(NCc2ccccc2)nc(Nc2cccc(F)c2)c1[N+](=O)[O-]	-7	15	-7	-3	0	3	·	·
C=CCOn1c(=O)c(-c2ccc(OC)cc2)[n+]([O-])c2ccccc21	-1	98*	-2	-8	-2	-1	33	48*
CCOc1ccccc1OCCCC(=O)N1CCN(S(=O)(=O)c2ccc(C)cc2C)CC1	-27	8	-25	-7	-1	1	·	·
Cc1ccc2cc3cc(C(=O)NCCN4CCOCC4)oc3nc2c1	-8	117*	-6	-10	-1	1	46	38*
CCOC(=O)C1CCCN(C2=C(NS(=O)(=O)c3ccc(Br)cc3)C(=O)c3ccccc3C2=O)C1 (stereo unspecified)	-20	89*	-12	-2	-2	2	73*	77*
N=C1/C(=C/c2coc3ccccc3c2=O)C(=O)N=C2SC(c3ccco3)=NN12	-10	3	-12	2	11	5	·	·
CSc1nnc2c(n1)OC(C)=Nc1ccccc1-2	0	79*	-9	-5	-1	-1	60*	101*
CN(Cc1cccs1)C(=O)c1ccc(Cl)c(S(=O)(=O)N2CCCCCC2)c1	-16	14	-14	-4	0	2	·	·
CC1CCC/C(=N\NC(=S)NCc2ccccc2)C1 (stereo unspecified)	-10	15	-18	-15	-2	-1	·	·
O=C(O)c1ccc(NC(=O)c2ccc3c(c2)C(=O)N(CC2CCCO2)C3=O)cc1 (stereo unspecified)	-5	78*	-16	-3	0	-1	34	32*
CCC[C@H]1NC(=O)[C@H](C)N(C)C(=O)C(C)(C)C(=O)C(C)NC(=O)[C@H](Cc2ccc(OC)cc2)N(C)C(=O)[C@H](C(C)C)N(C)C(=O)CNC(=O)[C@H](CC(C)C)N(C)C(=O)CNC(=O)[C@H]([C@@H](C)CC)OC(=O)[C@H]1C (stereo partly specified)	-51	9	-54	0	0	0	·	·
CC1CCN(C(=O)Cn2c3ccc(F)cc3c3nc4n(c(=O)c32)CCCS4)CC1	-11	91*	-22	0	-1	-1	20	7
Cc1cnc(C(=O)OCC(=O)N2CCC(C)CC2)cn1	11	6	-20	1	2	1	·	·
Cc1cc(N)n2nc(C)c(-c3ccc(Cl)cc3)c2n1	-12	10	-11	-1	-2	-1	·	·
O=c1oc2ccccc2n1CCn1c2ccccc2c2nc3ccccc3nc21	-18	50	-13	-17	0	1	·	·
NC(=NCc1ccco1)NC(=O)c1ccc(Cl)cc1	-8	-1	-16	-9	1	0	·	·
O=C1C(N2CCOCC2)=C(n2nnc3ccccc32)C(=O)c2ccccc21	-10	189*	-22	-2	0	-1	52	75*
SMILES	CHO parental Ca	OX1R antag-1	OX1R antag-2	OXTR potentiate	OXTR agonist	V1aR counter	OX1R HTRF conf	CHO-K1 HTRF cnt
Cc1cccn2c(=O)c3cc(C(N)=S)c(=N)n(CCCOC(C)C)c3nc12	-16	34	-27	-15	-1	-1	·	·
CCOC(=O)c1sc(NC(=O)c2cccs2)cc1C	-23	36	-10	-13	-3	0	·	·
CN(C)CCOC(=O)c1ccc2c(c1)S(=O)(=O)c1ccccc1C2=O	-6	108*	0	-10	0	0	53	58*
O=c1[nH]c2cc3c(cc2cc1CN(Cc1cccs1)Cc1nnnn1Cc1ccco1)OCCO3	-3	103*	0	-25	0	0	11	4
Brc1cc2ccccc2[n+](Cc2ccccc2)c1	-15	102*	-3	1	0	0	52	62*
CC1CCCC(NC(=O)COC(=O)COc2cccc(F)c2)C1C (stereo unspecified)	-1	5	-9	-4	0	0	·	·
COc1ccc2nc(NC(=O)C3CCCN3S(=O)(=O)c3ccc(C)cc3)sc2c1 (stereo unspecified)	-7	80*	11	-14	0	2	50	7
COc1ccc(NC(=O)C2CCN(C(=O)Nc3ccccc3)CC2)cc1S(=O)(=O)N(C)C	-8	4	-18	3	1	2	·	·
CC(C)CN(C(=O)COC(=O)CSc1ccccc1)c1c(N)n(Cc2ccccc2)c(=O)[nH]c1=O	-22	14	-12	-3	0	0	·	·
CC(C)(C)NC(=O)C(c1ccc(-c2ccccc2)cc1)N(C[C@H]1CC[C@@H]([C@@H]2CC[C@H](CO)O2)O1)C(=O)c1ccccc1F (stereo partly specified)	-23	4	-9	·	·	·	·	·
CCN(CC)CCNc1cc(C)nc2c1C(=O)C(=O)C=C2N1CCCCC1	-18	83*	-20	-15	0	-1	47	76*
CCCNC(=O)C(Cc1ccccc1)NS(=O)(=O)c1cccc2nsnc12 (stereo unspecified)	-23	126*	-9	-5	0	1	38	27*
CCOc1cc(N2CCOCC2)c(OCC)cc1NC(=O)c1cc(S(=O)(=O)N2CCOCC2)ccc1F	-22	3	-11	-4	0	1	·	·
CCC(=O)Nc1ccc(C(=O)N/N=C/c2ccc([N+](=O)[O-])cc2)cc1	-9	40	-5	-2	3	1	·	·
O=C(NCCc1ccccc1)[C@@H]1CC=C[C@@H]2CCN(Cc3ccc(Cl)c(Cl)c3)C(=O)[C@@H]21	-29	82*	17	-8	-1	0	66*	5
CCN(Cc1ccccc1)C(=O)COC(=O)c1cc(S(=O)(=O)Nc2c(C)n(C)n(-c3ccccc3)c2=O)ccc1C	-27	81*	20	-2	-2	0	74*	-5
